Article PMC3600638 (Biomaterials, 2013)
Where a name gives a salt, the structure may show the parent alone.

Key:
BxPC-3 xenografts [1] = assay: Western blot of tumor lysates; format: in vivo, nude mice; conditions: 3 daily IV injections
Procedure, shortened: (§1)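 Tumors from xenograft-bearing nude mice harvested 24 h after three daily IV injections; RIPA lysates prepared. 40 μg protein per lane on 4–12% SDS-PAGE, transferred to PVDF, blocked 1 h in 5% milk. Mouse monoclonal PARP-1 and rabbit polyclonal cyclin D1 antibodies (1:500) overnight at 4°C. β-actin (1:4000) as loading control; secondaries 1:4000 for 1 h; ECL detection.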

BxPC-3 cells [2] = assay: In vitro cell viability; format: cell-based, human; conditions: 48 h, MTT
Procedure, shortened: (§2)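 Cells seeded at 1×10⁴ per well in 96-well plates. A range of test compound concentrations was added at 30% confluence, then 48 h at 37°C. MTT at 0.5 mg/mL final for 4 h at 37°C, formazan dissolved in DMSO, A570 read. Viability expressed as % of untreated cells; IC50 derived; mean ± S.D., n=3.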

H460 cells [3] = assay: In vitro cell viability; format: cell-based, human; conditions: 48 h, MTT
Procedure, shortened: as §2

H460 xenografts [4] = assay: Western blot of tumor lysates; format: in vivo, nude mice; conditions: 3 daily IV injections
Procedure, shortened: as §1

BxPC-3 xenografts [5] = assay: In vivo caspase-3/7 activation in tumors; design: species or system nude mice; conditions: 3 daily IV injections, 7.5 μmol/Kg, 24 h after last injection
Procedure, shortened: (§3)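 Female nude mice, 6–8 weeks old, with s.c. right-flank xenografts (5×10⁶ cells in PBS), n=3. Three daily IV doses of 7.5 μmol/Kg; tumors taken 24 h after the last dose. Tissue homogenised and sonicated in RIPA with protease inhibitors, spun 14,000 rpm for 10 min at 4°C. 40 μg protein (BCA) assayed with a caspase-3/7 kit.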

H460 subcutaneous tumors = assay: Tumor growth inhibition study; format: in vivo, nude mice; conditions: H460 xenograft, 4 IV injections every other day, 7.5 μmol/Kg
Procedure, shortened: (§4)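 Female nude mice, 6–8 weeks old, inoculated s.c. with 5×10⁶ cells. Dosing began day 12 at 150–200 mm³ tumor volume, mice randomised into 6 groups (n=5). IV injections every other day ×4 at 7.5 μmol/Kg. Calipers every other day, V = 0.5×W²×L; body weight recorded every other day; mice euthanised when a tumor reached 20 mm.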

BxPC-3 cells [6] = assay: In vitro caspase-3/7 activation; format: cell-based, human; conditions: 1.8 μM, 48 h
Procedure, shortened: (§5)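 H460 or BxPC-3 cells grown in RPMI-1640 with 10% FBS at 37°C and 5% CO₂. 2×10⁵ cells per well in 6-well plates, exposed to 1.8 μM test compound for 48 h. Lysed in RIPA buffer with protease inhibitors, protein measured by BCA, and 40 μg protein assayed with a commercial caspase-3/7 activity kit.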

Pharmacokinetic profile = format: in vivo, nude mice; conditions: IV bolus, H460 xenograft model
Procedure, shortened: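 Nanoparticles co-loaded with trace ³H-CTP as a marker of entrapped drug, given as an IV bolus to nude mice bearing H460 tumors. 30 μL blood drawn from the orbital venous plexus at 20 min, 1, 2, 4, 8 and 24 h, bleached with 30% H₂O₂ and counted by liquid scintillation. %ID in blood calculated with the initial value set at 100%; PK parameters from a non-compartmental fit.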

H460 cells [7] = assay: In vitro caspase-3/7 activation; format: cell-based, human; conditions: 1.8 μM, 48 h
Procedure, shortened: as §5

[8] = tested on: BxPC-3 subcutaneous tumors; assay: Tumor growth inhibition study; format: in vivo, nude mice; conditions: BxPC-3 xenograft, 4 IV injections every other day, 7.5 μmol/Kg
Procedure, shortened: as §4

H460 xenografts [9] = assay: In vivo caspase-3/7 activation in tumors; design: species or system nude mice; conditions: 3 daily IV injections, 7.5 μmol/Kg, 24 h after last injection
Procedure, shortened: as §3

H460 cells [10] = assay: In vitro cellular uptake of NBD-labeled LCPs; format: cell-based, human; conditions: pre-incubation with 50 μM haloperidol for 1 h

Compound | cleaved PARP in tumors (BxPC-3 xenografts [1]) | cell viability (BxPC-3 cells [2]) | cell viability (H460 cells [3]) | cleaved PARP in tumors (H460 xenografts [4]) | caspase-3/7 activity in tumors (BxPC-3 xenografts [5]) | tumor growth inhibition (H460 subcutaneous tumors) | in vitro caspase-3/7 activity (BxPC-3 cells [6]) | AUMC (Pharmacokinetic profile) [h^2·%] | in vitro caspase-3/7 activity (H460 cells [7]) | tumor growth inhibition [8] | caspase-3/7 activity in tumors (H460 xenografts [9]) | effect on cellular uptake of AA-modified LCP (H460 cells [10])
Nc1ccn([C@@H]2O[C@H](COP(=O)(O)OP(=O)(O)OP(=O)(O)O)[C@@H](O)C2(F)F)c(=O)n1 [GTP, Gemcitabine triphosphate tris(triethylammonium) salt] | did not induce PARP elevation | decreased the cell viability | decreased the cell viability | did not induce PARP elevation | did not elicit caspase activity in vivo | limited therapeutic effects | significantly higher than the control | 25.34 | significantly higher than the control | limited therapeutic effects | did not elicit caspase activity in vivo | –
O=C(CCCN1CCC(O)(c2ccc(Cl)cc2)CC1)c1ccc(F)cc1 [haloperidol] | – | – | – | – | – | – | – | – | – | – | – | significantly reduced the cellular uptake of AA-modified LCP
Nc1ccn([C@@H]2O[C@H](CO)[C@@H](O)C2(F)F)c(=O)n1 [Gem, 2′, 2′-difluoro 2′-deoxycytidine] | did not induce PARP elevation | decreased the cell viability | decreased the cell viability | did not induce PARP elevation | did not elicit caspase activity in vivo | limited therapeutic effects | significantly higher than the control | – | significantly higher than the control | limited therapeutic effects | did not elicit caspase activity in vivo | –
